Laboratory results reported in ChEMBL document CHEMBL1157595, “Synthesis and biological evaluation of botulinum neurotoxin a protease inhibitors” (J Med Chem, 2010).
The source made the active and inactive calls. The rule behind the calls is not given here.

Tests used:
[1] = biological target: T1, Botulinum neurotoxin type A (Clostridium botulinum, UniProt P0DPI0); experiment: Inhibition of Clostridium botulinum toxin BoNT/A light chain by FRET assay
Procedure, shortened: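 Recombinant BoNT/A light chain was assayed by FRET substrate cleavage in 50 mM HEPES–0.05% Tween, pH 7.4. Reactions were stopped with acetic acid (0.5% final), and cleaved substrate fluorescence was read at 485 nm after excitation at 398 nm.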

[2] = biological target: T1, Botulinum neurotoxin type A; experiment: Inhibition of Clostridium botulinum toxin BoNT/A light chain by HPLC-based assay
Procedure, shortened: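 Secondary HPLC-based cleavage assay with recombinant BoNT/A light chain, used to confirm FRET data. Values are the average of two experiments with variation under 10%.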

Lethal factor = biological target: T2, Lethal factor (Bacillus anthracis, UniProt P15917); experiment: Inhibition of Bacillus anthracis anthrax lethal factor by FRET assay
T2 sequence (P15917 whole entry): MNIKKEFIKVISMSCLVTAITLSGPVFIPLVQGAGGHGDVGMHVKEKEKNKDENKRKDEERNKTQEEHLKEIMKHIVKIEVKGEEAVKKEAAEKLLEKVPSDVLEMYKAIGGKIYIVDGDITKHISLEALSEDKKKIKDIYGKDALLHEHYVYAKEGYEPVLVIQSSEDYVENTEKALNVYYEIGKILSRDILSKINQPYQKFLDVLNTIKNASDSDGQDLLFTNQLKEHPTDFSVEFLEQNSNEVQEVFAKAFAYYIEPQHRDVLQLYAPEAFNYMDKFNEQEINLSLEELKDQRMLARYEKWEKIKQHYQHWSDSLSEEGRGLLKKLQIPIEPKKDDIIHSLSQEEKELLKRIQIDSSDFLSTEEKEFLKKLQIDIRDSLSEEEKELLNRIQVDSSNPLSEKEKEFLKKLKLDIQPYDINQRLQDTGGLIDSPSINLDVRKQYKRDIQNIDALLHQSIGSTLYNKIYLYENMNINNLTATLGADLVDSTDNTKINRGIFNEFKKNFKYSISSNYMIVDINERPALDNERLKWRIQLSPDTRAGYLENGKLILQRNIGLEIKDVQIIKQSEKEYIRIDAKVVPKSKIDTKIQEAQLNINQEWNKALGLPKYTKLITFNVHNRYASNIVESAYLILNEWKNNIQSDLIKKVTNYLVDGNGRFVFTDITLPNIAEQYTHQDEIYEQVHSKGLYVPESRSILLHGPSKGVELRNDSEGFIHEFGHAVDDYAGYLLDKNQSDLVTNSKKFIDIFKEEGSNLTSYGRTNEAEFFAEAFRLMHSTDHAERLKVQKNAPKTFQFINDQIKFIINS

[3] = biological target: T1, Botulinum neurotoxin type A; experiment: Inhibition of Clostridium botulinum toxin BoNT/A light chain
[4] = Selectivity ratio of IC50 for Bacillus anthracis anthrax lethal factor to IC50 for Clostridium botulinum toxin BoNT/A light chain
[5] = biological target: Botulinum neurotoxin type A (Clostridium botulinum) (UniProt P0DPI0); conditions: 20 uM
[6] = biological target: Matrix metalloproteinase-9 (Homo sapiens) (UniProt P14780); experiment: Inhibition of human MMP9
[7] = biological target: T3, Interstitial collagenase (Homo sapiens) (UniProt P03956); experiment: Inhibition of human MMP1
T3 sequence (whole entry): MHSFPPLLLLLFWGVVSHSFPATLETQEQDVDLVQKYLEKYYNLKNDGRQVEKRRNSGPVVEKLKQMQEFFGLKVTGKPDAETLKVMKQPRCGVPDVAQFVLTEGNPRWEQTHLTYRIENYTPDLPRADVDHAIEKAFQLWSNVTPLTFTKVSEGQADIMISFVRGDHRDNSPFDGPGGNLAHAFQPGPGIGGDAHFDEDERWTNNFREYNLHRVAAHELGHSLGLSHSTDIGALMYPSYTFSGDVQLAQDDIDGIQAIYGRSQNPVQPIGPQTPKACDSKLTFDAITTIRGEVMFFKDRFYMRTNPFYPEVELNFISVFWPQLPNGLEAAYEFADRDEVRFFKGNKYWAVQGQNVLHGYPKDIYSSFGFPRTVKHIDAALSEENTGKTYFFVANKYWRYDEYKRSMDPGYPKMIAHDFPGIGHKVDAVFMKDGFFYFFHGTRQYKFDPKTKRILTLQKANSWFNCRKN

[8] = biological target: T4, Botulinum neurotoxin type B (Clostridium botulinum) (UniProt P10844); experiment: Inhibition of Clostridium botulinum toxin BoNT/B
T4 sequence (whole entry): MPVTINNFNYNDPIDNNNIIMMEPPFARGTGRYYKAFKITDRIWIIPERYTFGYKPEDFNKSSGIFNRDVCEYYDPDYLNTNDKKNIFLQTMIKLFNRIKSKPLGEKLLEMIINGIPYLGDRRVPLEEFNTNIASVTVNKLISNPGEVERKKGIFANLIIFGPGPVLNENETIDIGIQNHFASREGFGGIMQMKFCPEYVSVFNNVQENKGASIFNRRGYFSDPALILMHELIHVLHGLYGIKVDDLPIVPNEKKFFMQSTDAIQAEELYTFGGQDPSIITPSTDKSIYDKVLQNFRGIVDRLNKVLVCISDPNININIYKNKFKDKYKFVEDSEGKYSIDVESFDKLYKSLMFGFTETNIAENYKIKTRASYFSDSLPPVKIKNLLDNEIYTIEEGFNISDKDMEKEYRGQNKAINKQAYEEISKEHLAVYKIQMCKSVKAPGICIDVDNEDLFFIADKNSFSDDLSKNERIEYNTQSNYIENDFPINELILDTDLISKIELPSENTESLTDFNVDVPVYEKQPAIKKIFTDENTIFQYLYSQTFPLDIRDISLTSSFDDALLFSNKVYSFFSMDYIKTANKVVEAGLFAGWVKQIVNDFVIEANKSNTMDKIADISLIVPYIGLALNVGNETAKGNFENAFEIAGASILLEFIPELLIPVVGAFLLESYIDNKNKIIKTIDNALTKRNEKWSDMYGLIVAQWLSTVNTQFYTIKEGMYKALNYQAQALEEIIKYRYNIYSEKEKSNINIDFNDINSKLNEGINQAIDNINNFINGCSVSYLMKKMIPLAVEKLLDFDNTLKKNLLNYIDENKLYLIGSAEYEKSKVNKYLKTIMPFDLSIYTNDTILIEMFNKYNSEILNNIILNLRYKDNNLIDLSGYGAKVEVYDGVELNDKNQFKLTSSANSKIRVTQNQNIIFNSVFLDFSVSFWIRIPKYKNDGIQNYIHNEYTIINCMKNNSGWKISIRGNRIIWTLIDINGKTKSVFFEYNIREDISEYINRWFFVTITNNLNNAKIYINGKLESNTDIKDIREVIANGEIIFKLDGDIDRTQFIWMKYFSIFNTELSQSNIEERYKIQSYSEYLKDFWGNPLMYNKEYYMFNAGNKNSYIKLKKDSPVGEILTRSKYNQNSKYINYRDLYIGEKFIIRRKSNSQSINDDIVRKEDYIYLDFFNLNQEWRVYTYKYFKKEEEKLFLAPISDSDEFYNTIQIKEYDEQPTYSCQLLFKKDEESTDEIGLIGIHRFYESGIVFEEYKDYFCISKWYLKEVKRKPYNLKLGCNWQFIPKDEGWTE

T1 sequence (P0DPI0 2-448 limits assumed): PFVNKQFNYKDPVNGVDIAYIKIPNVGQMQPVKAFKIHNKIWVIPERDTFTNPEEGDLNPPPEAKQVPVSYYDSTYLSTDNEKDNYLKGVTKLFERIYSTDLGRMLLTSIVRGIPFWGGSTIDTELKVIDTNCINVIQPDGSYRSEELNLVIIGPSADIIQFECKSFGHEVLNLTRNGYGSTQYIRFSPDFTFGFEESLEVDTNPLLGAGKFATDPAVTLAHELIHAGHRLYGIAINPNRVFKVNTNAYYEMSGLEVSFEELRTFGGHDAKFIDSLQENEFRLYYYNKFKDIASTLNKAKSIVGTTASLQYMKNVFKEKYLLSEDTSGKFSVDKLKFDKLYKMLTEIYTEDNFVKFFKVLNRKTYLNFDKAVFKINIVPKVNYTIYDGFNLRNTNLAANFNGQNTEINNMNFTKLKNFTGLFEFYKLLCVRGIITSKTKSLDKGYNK
Matrix metalloproteinase-9 (Homo sapiens), sequence (P14780 whole entry): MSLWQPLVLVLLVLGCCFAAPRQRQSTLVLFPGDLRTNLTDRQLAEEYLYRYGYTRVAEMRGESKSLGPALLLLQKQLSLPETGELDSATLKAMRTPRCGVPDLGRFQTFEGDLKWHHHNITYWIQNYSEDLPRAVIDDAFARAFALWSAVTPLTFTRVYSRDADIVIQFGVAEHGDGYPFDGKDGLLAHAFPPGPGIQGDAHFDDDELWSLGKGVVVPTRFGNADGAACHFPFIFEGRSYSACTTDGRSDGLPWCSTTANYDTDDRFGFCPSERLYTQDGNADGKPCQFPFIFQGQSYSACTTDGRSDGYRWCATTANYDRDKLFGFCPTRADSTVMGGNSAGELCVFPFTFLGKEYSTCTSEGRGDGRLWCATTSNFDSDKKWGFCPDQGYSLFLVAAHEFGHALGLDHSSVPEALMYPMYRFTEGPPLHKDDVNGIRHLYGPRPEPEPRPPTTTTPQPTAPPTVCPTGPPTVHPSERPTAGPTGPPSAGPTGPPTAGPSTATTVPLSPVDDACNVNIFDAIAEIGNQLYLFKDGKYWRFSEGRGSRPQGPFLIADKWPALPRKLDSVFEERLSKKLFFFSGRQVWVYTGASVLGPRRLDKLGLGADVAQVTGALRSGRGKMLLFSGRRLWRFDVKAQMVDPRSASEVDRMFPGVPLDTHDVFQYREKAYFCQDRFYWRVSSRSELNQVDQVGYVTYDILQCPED
Botulinum neurotoxin type A (Clostridium botulinum), sequence (P0DPI0 2-448 limits assumed): as the sequence (P0DPI0 2-448 limits assumed) above

SMILES	IC50 [1] [µM]	IC50 [2] [µM]	IC50 (Lethal factor) [µM]	further results
c1cc(C2=NCCN2)ccc1Oc1ccc(-c2cc3ccc(C4=NCCN4)cc3s2)cc1	7.1	25	18	
c1cc(-c2cc3ccc(C4=NCCN4)cc3s2)ccc1C1=NCCN1	43		> 100	
c1cc(C2=NCCCN2)ccc1Oc1ccc(-c2cc3ccc(C4=NCCCN4)cc3s2)cc1	54		> 100	
CCOc1ccc(C(Nc2cccnc2)c2cc(Cl)c3cccnc3c2O)cc1 (configuration not stated)				IC50 [3]: 0.5 µM
c1cc(C2=NCCCN2)ccc1Oc1ccc(-c2nc3ccc(C4=NCCCN4)cc3[nH]2)cc1	28	41		
OC1CN=C(c2ccc(Oc3ccc(-c4cc5ccc(C6=NCC(O)CN6)cc5[nH]4)cc3)cc2)NC1 (configuration not stated)	7.3		> 100	Ratio IC50 [4]: 10
N#Cc1ccc(Oc2ccc(-c3cc4ccc(C#N)cc4[nH]3)cc2)cc1	> 100			
c1cc(C2=NCCCN2)ccc1Oc1ccc(-c2cc3ccc(C4=NCCCN4)cc3[nH]2)nc1	67	> 100	> 100	
c1cc(C2=NCCN2)ccc1Oc1ccc(-c2nc3ccc(C4=NCCN4)cc3[nH]2)cc1	24.5			
N=C(N)c1ccc(Oc2ccc(-c3cc4ccc(C(=N)N)cc4[nH]3)cc2)cc1	11	17	35	inhibition [5]: 75%
Clc1ccc2cc(-c3ccc(Oc4ccc(C5=NCCN5)cc4)cc3)[nH]c2c1	> 100		51	
Clc1ccc(Oc2ccc(-c3cc4ccc(C5=NCCN5)cc4[nH]3)cc2)c(Cl)c1	> 25	52	> 100	
c1cc(C2=NCCN2)ccc1Oc1ccc(-c2cc3ccc(C4=NCCN4)cc3[nH]2)cc1	12.5	9.4	43	
c1cc(-c2cc3ccc(C4=NCCCN4)cc3s2)ccc1C1=NCCCN1	> 100			
N#Cc1ccc(Oc2ccc(-c3cc4ccc(C#N)cc4[nH]3)nc2)cc1	> 100		> 100	
c1cc(C2=NCCN2)ccc1Oc1ccc(-c2cc3ccc(C4=NCCN4)cc3[nH]2)nc1	69	> 100	55	
N#Cc1ccc(Oc2ccc(-c3cc4ccc(C(=N)N)cc4[nH]3)cc2)cc1	> 25		> 100	
NCCCCCCCNCCCCCCCNC(=O)c1cc(CCC(=O)NO)c(CCC(O)(c2ccccc2)c2ccccc2)[nH]1				IC50 [3]: < 1 µM; Ki [3]: 0.76 µM
N#Cc1ccc(Oc2ccc(-c3cc4ccc(C5=NCCN5)cc4[nH]3)cc2)c(Cl)c1	30		> 100	
N#Cc1ccc(Oc2ccc(-c3cc4ccc(C#N)cc4[nH]3)cc2)c(Cl)c1	> 100			
c1cc(C2=NCCCN2)ccc1Oc1ccc(-c2cc3ccc(C4=NCCCN4)cc3[nH]2)cc1	21	43	> 100	
c1cc(-c2cc3ccc(C4=NCCN4)cc3[nH]2)ccc1C1=NCCN1	20		49	inhibition [6]: inactive; inhibition [7]: inactive; inhibition [8]: inactive
NC(=O)c1ccc(Oc2ccc(-c3cc4ccc(C(N)=O)cc4[nH]3)cc2)cc1	> 100		> 100	
c1cc(-c2cc3ccc(C4=NCCCN4)cc3[nH]2)ccc1C1=NCCCN1	> 100		> 100	
CN(C)CC/N=C(\N)c1ccc(Oc2ccc(-c3cc4ccc(/C(N)=N/CCN(C)C)cc4[nH]3)cc2)cc1	2.5	4.4	28	Ratio IC50 [4]: 10; inhibition [6]: inactive; inhibition [7]: inactive; inhibition [8]: inactive
